As a reminder, the IC50 is the concentration at which inhibition is half-maximal. As a reminder, the MIC is the least concentration at which growth counts as inhibited.

The source of these data is publication PMC12502093 (RSC Advances, 2025).

Values after ≈ are worked out from the molar mass of the structure shown.

For one test, the system named is MCF7 cells. The test can be described thus: Neutral red uptake cytotoxicity assay, MCF7. To be noted: for IC50: Homo sapiens, MCF7, 48 h, read-out: IC50 (μM) MCF7; for (SI) MCF7, selectivity index: SI = IC50 MDCK cell/IC50 MCF7 cell. Format: cell-based, human. In a few lines: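 Neutral red uptake. Log-phase cells were grown in DMEM with 10% FBS at 37 °C, 5% CO2, at 10^4 cells/well. They were exposed 48 h to 12.5, 25, 50 and 100 μM test compound (DMSO final <0.2%), then given neutral red medium for 2 h and washed with DPBS. Dye was extracted with 1% acetic acid/50% ethanol and read at 450/630 nm. IC50 came from log concentration versus intensity, three runs averaged. SI = MDCK IC50 / MCF7 IC50.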

A further test deals with IL6. The test is described as follows: qRT-PCR gene expression in MCF7 cells: IL6. The format is cell-based, human. To be noted: compound at IC50, 48 h, relative to β-Actin, vs control. In a few lines:
(§1)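 MCF7 cells (3 × 10^4 per well) were treated 48 h with test compound. Total RNA was column-extracted and reverse-transcribed to first-strand cDNA. SYBR Green qPCR ran 95 °C 10 min, then 40 cycles of 95 °C 15 s, 60 °C 30 s, 72 °C 30 s. Expression was normalised to β-Actin by 2−ΔΔCT relative to untreated control. Data are mean ± SEM; Student's t-test, P < 0.05.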

The next test has as its system JAK2. The test is described as follows: qRT-PCR gene expression in MCF7 cells: JAK2. The format is cell-based, human. To be noted: compound at IC50, 48 h, relative to β-Actin, vs control. In a few lines: as §1
(Quantitative PCR measures a nucleic acid by following its amplification.)

The test system of test [1] is STAT3. The test is described as follows: qRT-PCR gene expression in MCF7 cells: STAT3. Format: cell-based, human. To be noted: compound at IC50, 48 h, relative to β-Actin, vs control. In a few lines:
as §1

For another test, the system named is BCL2. The test can be described thus: qRT-PCR gene expression in MCF7 cells: BCL2. To be noted: compound at IC50, 48 h, relative to β-Actin, vs control. The format is cell-based, human. The gist of the method:
as §1

For another test, the system named is BAX. The test is described as follows: qRT-PCR gene expression in MCF7 cells: BAX. Format: cell-based, human. To be noted: compound at IC50, 48 h, relative to β-Actin, vs control. In a few lines: as §1
For another test, the system named is Cyclin D1. The test can be described thus: qRT-PCR gene expression in MCF7 cells: Cyclin D1. The format is cell-based, human. To be noted: compound at IC50, 48 h, relative to β-Actin, vs control. In a few lines:
as §1

The subject of a further test is c-MYC. The test is described as follows: qRT-PCR gene expression in MCF7 cells: c-MYC. To be noted: compound at IC50, 48 h, relative to β-Actin, vs control. The format is cell-based, human. The gist of the method: as §1
A further test deals with S. aureus ATCC 25923. The test is described as follows: Agar well diffusion test. Format: cell-based. To be noted: AWDT; for Zone of inhibition, inhibition scale: S. aureus ATCC 25923; for Zone of inhibition: S. aureus ATCC 25923, average of triplicate. The gist of the method: (§2)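 Agar well diffusion. Test compounds were placed in wells on agar inoculated with the reference strain or isolate. After incubation, inhibition zone diameters were measured in mm with a caliper. Runs were in triplicate and the zone averaged. Scale: 0 = no inhibition; 0–6 mm (−); 7–11 mm (+); 12–14 mm (++); 15–17 mm (+++).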
In general terms: Agar diffusion results depend on both activity and mobility in agar.

Test [2] concerns E. coli O157 ATCC 700728. The test can be described thus: Agar well diffusion test. Format: cell-based. To be noted: AWDT; for Zone of inhibition: E. coli O157 ATCC 700728, average of triplicate. In a few lines:
as §2

In test [3] the test system is C. albicans ATCC 10231. The test can be described thus: Agar well diffusion test. Format: cell-based. To be noted: AWDT; for Zone of inhibition, inhibition scale: C. albicans ATCC 10231; for Zone of inhibition: C. albicans ATCC 10231, average of triplicate.
For a further test, the system named is A. flavus isolate. The test can be described thus: Agar well diffusion test. Format: cell-based. To be noted: AWDT; for Zone of inhibition: average of triplicate. The gist of the method:
as §2

Test [4] relates to E. coli O157 ATCC 700728. The test can be described thus: Minimum inhibitory concentration, E. coli. The format is cell-based. To be noted: Escherichia coli, ATCC700728, read-out: MIC (mg mL^−1). In a few lines:
(§3)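 MIC was determined by a previously reported method for compounds selected from the well-diffusion screen and is expressed in mg mL−1. […] For C. albicans, 100 μL of negative cells went onto potato dextrose agar at 25 °C/72 h.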

In test [5] the test system is C. albicans ATCC 10231. The test can be described thus: Minimum inhibitory concentration, C. albicans. Format: cell-based. To be noted: Candida albicans, ATCC10231, read-out: MIC (mg mL^−1). In a few lines:
as §3

Test [6] has as its target STAT3 (Homo sapiens, UniProt P40763). The test is described as follows: STAT3 tyrosine phosphorylation inhibition. The format is biochemical. To be noted: for IC50: STAT3 phosphorylation IC50 (μM) (mean ± SD), ELISA, eight dilutions 100-0.03 μM; for Potency as STAT3 inhibitor relative to lead compound I: higher potency than compound I. On the technique in general: An ELISA detects its analyte on a solid surface through an enzyme-linked reagent.

Test [7] has as its target T1, E. coli DNA gyrase (Escherichia coli, UniProt P0AES6). The test can be described thus: E. coli DNA gyrase supercoiling assay. Format: biochemical. In a few lines:
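Commercial kit assay of E. coli DNA gyrase supercoiling. Relaxed plasmid DNA is the substrate, and relaxed and supercoiled forms are separated by agarose gel electrophoresis. Test compounds were dissolved in DMSO and added at different concentrations to derive IC50.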

The target in test [8] is T1, E. coli DNA gyrase. The test can be described thus: E. coli DNA gyrase ATPase assay. Format: biochemical.
Test [9] deals with T2, E. coli topoisomerase IV (Escherichia coli, UniProt P20083). The test is described as follows: E. coli topoisomerase IV cleavage assay. Format: biochemical.
The target of test [10] is T2, E. coli topoisomerase IV. The test can be described thus: E. coli topoisomerase IV ATPase assay. Format: biochemical.
Test [11] concerns the target T3, S. aureus DNA gyrase (Staphylococcus aureus, UniProt P0A0K8). The test is described as follows: S. aureus DNA gyrase supercoiling assay. The format is biochemical.
The target of test [12] is T3, S. aureus DNA gyrase. The test can be described thus: S. aureus DNA gyrase ATPase assay. Format: biochemical.
For test [13], the target named is T4, S. aureus topoisomerase IV (Staphylococcus aureus, UniProt P0C1S7). The test is described as follows: S. aureus topoisomerase IV decatenation assay. Format: biochemical.
Test [14] addresses T4, S. aureus topoisomerase IV. The test is described as follows: S. aureus topoisomerase IV ATPase assay. The format is biochemical.

Chain of STAT3 (Homo sapiens, UniProt P40763) (P40763 whole entry): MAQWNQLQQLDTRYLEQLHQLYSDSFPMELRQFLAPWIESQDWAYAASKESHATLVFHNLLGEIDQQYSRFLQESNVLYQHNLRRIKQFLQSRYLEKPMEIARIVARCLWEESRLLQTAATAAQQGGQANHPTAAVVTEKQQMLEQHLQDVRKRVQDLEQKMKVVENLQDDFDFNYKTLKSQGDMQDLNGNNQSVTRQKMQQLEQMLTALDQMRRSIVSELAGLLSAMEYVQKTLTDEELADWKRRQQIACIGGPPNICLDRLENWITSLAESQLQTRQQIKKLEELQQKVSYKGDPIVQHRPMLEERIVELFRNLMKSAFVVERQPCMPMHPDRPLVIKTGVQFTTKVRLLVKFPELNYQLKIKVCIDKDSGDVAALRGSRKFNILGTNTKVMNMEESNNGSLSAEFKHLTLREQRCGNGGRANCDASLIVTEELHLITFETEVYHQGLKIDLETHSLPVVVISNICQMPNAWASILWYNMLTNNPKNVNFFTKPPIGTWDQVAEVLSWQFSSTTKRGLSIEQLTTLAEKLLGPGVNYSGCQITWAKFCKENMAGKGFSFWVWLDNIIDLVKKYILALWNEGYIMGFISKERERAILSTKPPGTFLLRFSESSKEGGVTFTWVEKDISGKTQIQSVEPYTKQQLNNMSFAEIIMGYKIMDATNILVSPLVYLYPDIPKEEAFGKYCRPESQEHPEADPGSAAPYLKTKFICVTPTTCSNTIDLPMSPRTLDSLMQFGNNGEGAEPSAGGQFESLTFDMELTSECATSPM
T2 sequence (P20083 whole entry): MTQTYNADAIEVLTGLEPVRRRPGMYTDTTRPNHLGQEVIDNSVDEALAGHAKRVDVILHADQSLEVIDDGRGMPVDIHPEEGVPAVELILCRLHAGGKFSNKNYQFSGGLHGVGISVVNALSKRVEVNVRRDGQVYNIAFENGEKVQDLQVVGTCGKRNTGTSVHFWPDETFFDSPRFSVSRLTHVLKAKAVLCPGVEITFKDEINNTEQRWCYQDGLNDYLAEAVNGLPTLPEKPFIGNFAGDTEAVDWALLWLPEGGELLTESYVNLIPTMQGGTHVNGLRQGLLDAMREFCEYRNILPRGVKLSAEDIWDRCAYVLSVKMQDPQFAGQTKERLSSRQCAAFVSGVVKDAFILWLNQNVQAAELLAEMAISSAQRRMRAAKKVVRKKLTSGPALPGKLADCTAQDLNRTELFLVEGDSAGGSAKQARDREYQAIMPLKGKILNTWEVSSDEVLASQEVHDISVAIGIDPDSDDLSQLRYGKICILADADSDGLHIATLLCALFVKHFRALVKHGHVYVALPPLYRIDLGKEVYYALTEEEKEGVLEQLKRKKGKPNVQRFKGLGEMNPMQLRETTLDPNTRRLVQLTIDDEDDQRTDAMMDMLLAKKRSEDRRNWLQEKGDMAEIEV
T2 sequence (P0AFI2 whole entry partner): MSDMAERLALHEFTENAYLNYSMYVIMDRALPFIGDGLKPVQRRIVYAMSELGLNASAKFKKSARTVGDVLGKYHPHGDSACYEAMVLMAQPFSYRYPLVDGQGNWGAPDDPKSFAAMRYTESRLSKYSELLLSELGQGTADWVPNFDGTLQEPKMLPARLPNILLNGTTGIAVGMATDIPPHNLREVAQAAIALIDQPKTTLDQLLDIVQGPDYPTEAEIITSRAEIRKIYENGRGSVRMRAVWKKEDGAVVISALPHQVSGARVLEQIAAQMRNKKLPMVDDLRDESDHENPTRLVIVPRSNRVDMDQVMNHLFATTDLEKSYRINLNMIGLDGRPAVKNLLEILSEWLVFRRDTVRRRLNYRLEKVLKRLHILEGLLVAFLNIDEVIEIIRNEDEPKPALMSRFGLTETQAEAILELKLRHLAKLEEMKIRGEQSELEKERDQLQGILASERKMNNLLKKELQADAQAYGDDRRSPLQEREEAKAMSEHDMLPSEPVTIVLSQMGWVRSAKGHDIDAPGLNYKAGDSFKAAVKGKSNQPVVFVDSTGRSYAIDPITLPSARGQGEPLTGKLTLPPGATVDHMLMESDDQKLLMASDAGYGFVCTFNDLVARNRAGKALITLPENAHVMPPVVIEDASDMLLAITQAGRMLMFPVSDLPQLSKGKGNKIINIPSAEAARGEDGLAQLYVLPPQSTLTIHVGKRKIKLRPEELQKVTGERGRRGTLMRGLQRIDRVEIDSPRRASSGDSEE
T4 sequence (P0C1S7 whole entry): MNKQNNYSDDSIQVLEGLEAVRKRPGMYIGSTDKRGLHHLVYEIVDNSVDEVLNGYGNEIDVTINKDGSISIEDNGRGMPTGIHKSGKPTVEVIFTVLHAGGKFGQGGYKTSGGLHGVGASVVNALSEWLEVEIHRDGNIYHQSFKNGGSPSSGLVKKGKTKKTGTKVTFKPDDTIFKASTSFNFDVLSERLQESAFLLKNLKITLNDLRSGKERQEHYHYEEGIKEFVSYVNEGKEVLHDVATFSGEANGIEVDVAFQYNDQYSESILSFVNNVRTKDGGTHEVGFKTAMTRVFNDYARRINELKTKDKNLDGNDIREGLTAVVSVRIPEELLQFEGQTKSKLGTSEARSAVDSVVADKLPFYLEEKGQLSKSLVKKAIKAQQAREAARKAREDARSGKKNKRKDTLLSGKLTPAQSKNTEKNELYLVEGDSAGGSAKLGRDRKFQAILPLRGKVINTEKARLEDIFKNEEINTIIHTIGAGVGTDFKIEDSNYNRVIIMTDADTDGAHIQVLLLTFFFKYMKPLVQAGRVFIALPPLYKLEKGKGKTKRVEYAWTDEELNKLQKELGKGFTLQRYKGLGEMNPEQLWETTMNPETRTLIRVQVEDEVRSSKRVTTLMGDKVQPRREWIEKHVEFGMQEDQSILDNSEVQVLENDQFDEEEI
T4 sequence (P0C1U9 whole entry partner): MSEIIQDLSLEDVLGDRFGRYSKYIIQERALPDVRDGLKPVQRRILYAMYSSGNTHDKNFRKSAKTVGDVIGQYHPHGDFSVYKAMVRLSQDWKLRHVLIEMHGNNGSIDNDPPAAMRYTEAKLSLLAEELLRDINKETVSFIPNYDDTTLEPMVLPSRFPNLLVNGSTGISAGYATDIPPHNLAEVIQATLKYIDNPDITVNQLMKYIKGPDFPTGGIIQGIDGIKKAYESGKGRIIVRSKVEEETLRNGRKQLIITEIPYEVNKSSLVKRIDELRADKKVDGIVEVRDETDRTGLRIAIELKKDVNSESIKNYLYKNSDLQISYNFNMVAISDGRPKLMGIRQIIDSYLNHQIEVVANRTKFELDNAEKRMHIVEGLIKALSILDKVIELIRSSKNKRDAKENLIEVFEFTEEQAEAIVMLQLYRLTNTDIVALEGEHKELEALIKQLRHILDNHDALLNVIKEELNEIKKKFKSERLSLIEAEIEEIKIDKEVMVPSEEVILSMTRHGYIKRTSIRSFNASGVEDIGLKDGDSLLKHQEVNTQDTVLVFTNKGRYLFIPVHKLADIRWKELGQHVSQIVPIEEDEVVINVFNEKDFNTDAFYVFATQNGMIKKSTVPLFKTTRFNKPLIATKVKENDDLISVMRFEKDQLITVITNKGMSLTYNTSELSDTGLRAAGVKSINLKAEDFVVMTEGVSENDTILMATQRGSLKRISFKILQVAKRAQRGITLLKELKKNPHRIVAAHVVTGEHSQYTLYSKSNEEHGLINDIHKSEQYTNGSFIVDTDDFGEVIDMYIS

For the compound `CC(=O)c1ccc2cc(S(=O)(=O)Nc3ccc(F)cc3)ccc2c1` [Compound 5b, 6-Acetyl-N-(4-fluorophenyl)naphthalene-2-sulfonamide], the half-maximal inhibitory concentration (IC50) in the test with MCF7 cells was 40.1 µM; on STAT3 [6], 3.59 ± 0.7 µM; on E. coli DNA gyrase [7] it was 20.6 µM; at E. coli DNA gyrase [8] it was 3.58 µM; against E. coli topoisomerase IV [9] it was 15.4 µM; at E. coli topoisomerase IV [10] it was 3.49 µM. For the same compound, the “(SI) MCF7, selectivity index” value in the test on MCF7 cells was 2.33. For the same compound, the “IL6 gene expression level” value in the test on IL6 is recorded as “significant decrease”. In addition, in the test with JAK2, the “JAK2 gene expression level” value is reported as “significant decrease”. The “STAT3 gene expression level” value in the test on STAT3 [1] was “significant decrease”. Further, the “BCL2 gene expression level” value in the test with BCL2 is listed as “significant decrease”. The “BAX gene expression level” value with BAX is on record as “significant increase”. Further, in the test on Cyclin D1, the “Cyclin D1 gene expression level” value was “significant decrease”. In the test with c-MYC, the “c-MYC gene expression level” value was “significant decrease”. The results for the “Zone of inhibition, inhibition scale” value with S. aureus ATCC 25923, in the test with C. albicans ATCC 10231 [3] and in the test with A. flavus isolate were “− (0–6 mm (−))”, “+++ (15–17 mm (+++))” and “− (0–6 mm (−))”, respectively. Moreover, the Zone of inhibition worked out at 0 mm with S. aureus ATCC 25923, 15 mm in the test on E. coli O157 ATCC 700728 [2], 15 mm in the test with C. albicans ATCC 10231 [3] and 0 mm with A. flavus isolate. Further, the MIC with E. coli O157 ATCC 700728 [4] was 10000 µg/mL (≈ 29.1 mM); in the test with C. albicans ATCC 10231 [5], 10 mg/mL (≈ 29.1 mM). Besides, at STAT3 [6], the “Potency as STAT3 inhibitor relative to lead compound I” value is recorded as “approximately 2 fold”. In addition, the “Potency relative to norfloxacin, topoisomerase IV cleavage assay” value at E. coli topoisomerase IV [9] (E. coli, more potent than norfloxacin) is 1.5 fold.
`CC(=O)c1ccc2cc(S(=O)(=O)Nc3ccc(Br)cc3)ccc2c1` [Compound 5e, 6-Acetyl-N-(4-bromophenyl)naphthalene-2-sulfonamide]: the IC50 is 43.1 µM in the test with MCF7 cells; 3.01 ± 0.06 µM against STAT3 [6]; 21.8 µM at S. aureus DNA gyrase [11]; 3.04 µM at S. aureus DNA gyrase [12]; 18.9 µM in test [13]; 5.96 µM in test [14]. The “(SI) MCF7, selectivity index” value in the test on MCF7 cells came to 2.22. Also, the “IL6 gene expression level” value in the test on IL6 is on record as “significant reduction”. For the same compound, the “STAT3 gene expression level” value with STAT3 [1] is reported as “significant reduction”. Also, the “BAX gene expression level” value in the test with BAX is recorded as “significantly increased”. In the test on Cyclin D1, the “Cyclin D1 gene expression level” value was “significant reduction”. Moreover, the “c-MYC gene expression level” value with c-MYC is listed as “significant reduction”. Moreover, the “Zone of inhibition, inhibition scale” value in the test with S. aureus ATCC 25923 is “+++ (15–17 mm (+++))”; in the test on E. coli O157 ATCC 700728 [2] (E. coli O157 ATCC 700728), “++ (12–14 mm (++))”; with C. albicans ATCC 10231 [3] it was “+++ (15–17 mm (+++))”; with A. flavus isolate, “+ (7–11 mm (+))”. Besides, the Zone of inhibition in the test on S. aureus ATCC 25923 stood at 16 mm; in the test with E. coli O157 ATCC 700728 [2], 12 mm; with C. albicans ATCC 10231 [3], 15 mm; in the test with A. flavus isolate, 11 mm. Also, in the test on C. albicans ATCC 10231 [5], the MIC worked out at 20 mg/mL (≈ 49.5 mM). Besides, on STAT3 [6], the “Potency as STAT3 inhibitor relative to lead compound I” value is “approximately 2 fold”. For the same compound, in [14] (S. aureus, less than ciprofloxacin), the “Activity relative to ciprofloxacin, topoisomerase IV ATPase assay” value is recorded as “more than 3 fold”.
